# Screens as filed in PubChem.
# Rows were chosen to be rich in hits. Some 2.2% of all compounds tested hit in one or more screens of this group.
# LEDGF integ inh: blocks HIV-1 LEDGF/p75-dependent DNA integration. TR-FRET IN-LEDGF/p75 DNA integration, Eu/Cy5. inhibition, % at 3.7 µM. actives 0.64% (n = 370,000). AID 743269;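 active = inhibition above the screen-wide mean plus 3 SD, cut at about 13% in these data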;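 also: signal is the Cy5 over europium emission ratio at 671 and 618 nm; 0% = plate median of compound wells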
# TDP2 inh: blocks human TDP2 phosphodiesterase activity; O95551; recombinant TDP2, T5PNP hydrolysis, p-nitrophenol absorbance 415 nm; inhibition, % at 12.8 µM; actives 0.34% (n = 370,000);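 active = inhibition above the mean of all tested compounds plus 3 SD, set per campaign, cut at about 25% in these data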;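 also: 0% = DMSO with enzyme and 100% = buffer with substrate but no TDP2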
#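 Evaluation: % inhibition relative to enzyme-containing and enzyme-free wells. Material: recombinant human TDP2. Benchmarks: enzyme-free and DMSO wells. Timing: enzyme reaction with compound for 2 h at 37 °C. Compound dosing: 12.8 µM only. Measured by: p-Nitrophenol epi absorbance. Reagent: T5PNP substrate at 5 mM, a TopII-DNA adduct mimic. Replication: single well per compound.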
# HTRA1 inh: inhibitors of human serine peptidase HTRA1; Q92743; recombinant HTRA1, FP-rhodamine activity-based probe, fluorescence polarization; inhibition, % at 5.96 µM; actives 0.5% (n = 340,000); in the data active = inhibition above about 36%;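 also: 0% = enzyme with DMSO and 100% = wells lacking enzyme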
# Target sequence (Q92743 whole entry, looked up): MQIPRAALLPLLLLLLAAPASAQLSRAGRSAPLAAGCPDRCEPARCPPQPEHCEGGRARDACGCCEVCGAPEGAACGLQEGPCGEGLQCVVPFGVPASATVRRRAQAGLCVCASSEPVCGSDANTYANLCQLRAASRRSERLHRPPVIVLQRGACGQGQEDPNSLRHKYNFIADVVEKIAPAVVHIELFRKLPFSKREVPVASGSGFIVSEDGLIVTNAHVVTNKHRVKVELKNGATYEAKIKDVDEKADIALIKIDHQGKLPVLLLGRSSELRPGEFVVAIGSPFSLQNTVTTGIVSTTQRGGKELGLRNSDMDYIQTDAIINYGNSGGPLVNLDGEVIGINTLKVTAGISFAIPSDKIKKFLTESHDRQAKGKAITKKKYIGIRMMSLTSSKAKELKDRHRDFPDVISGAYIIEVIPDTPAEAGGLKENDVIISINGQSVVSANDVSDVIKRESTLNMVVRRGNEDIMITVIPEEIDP
# TCR-CD3 inh: human TCR-CD3 binding inhibition; inhibition, % at 9.4 µM; actives 0.37% (n = 360,000); TAMRA-labeled TCR probe fluorescence, biochemical; in the data active = inhibition above about 19%;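 also: recombinant mutant TCR 2C K166C tagged with TAMRA read by polarization; 0% = receptor in buffer alone and 100% = receptor with positive control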
# SIAE inh: inhibitors of human sialic acid acetylesterase SIAE; Q9HAT2; SIAE FP-Rh probe binding, fluorescence polarization; inhibition, % at 9.66 µM; actives 0.69% (n = 370,000); AID 1053197;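 active = inhibition above a cutoff: mean of compounds within the control limits plus 3 SD of those, cut at about 17% in these data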;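 also: 0% = plate median of compound wells and 100% = probe without SIAE protein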
# ABHD4 inh: inhibits mouse alpha/beta hydrolase domain 4; Q8VD66; purified mABHD4, FP-Rh probe fluorescence polarization; inhibition, % at 8.92 µM; actives 0.54% (n = 370,000); AID 720543;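 active = inhibition exceeding the mean over every tested compound plus 3 SD, cut at about 30% in these data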;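 also: 0% = plate median of compound wells and 100% = S159A mutant with DMSO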
#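 system = mouse ABHD4 enzyme, wild type | medium = HEPES pH 7.0, NaCl, Pluronic buffer | also added = FP-Rh probe | incubation = Enzyme–compound pre-incubation 45 min, then probe 60 min, both 25 °C | technique = fluorescence polarization, excitation 525 nm, emission 598 nm, BODIPY TMR filters | controls = S159A mutant high control, sample median low control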
# TDP2 confirm: human TDP2 inhibition, confirmation; shares compounds with TDP2 inh; recombinant human TDP2, absorbance read-out; inhibition, % at 12.8 µM; actives 22% (n = 1,100); AID 743263; in the data active = inhibition above about 25%;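 also: 0% = vehicle with enzyme and 100% = no enzyme buffer only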
# Numbers without * were called inactive; . = no result given.
SMILES,LEDGF integ inh,TDP2 inh,HTRA1 inh,TCR-CD3 inh,SIAE inh,ABHD4 inh,TDP2 confirm
COc1ccc(OC)c(S(=O)(=O)Nc2cc3c4c(c2)CCN4C(=O)CC3)c1,5.9,-0.9,0.9,1.4,2.0,-1.5,.
Cc1ccc(C)c(S(=O)(=O)NCc2ccc(C(=O)N3CCOCC3)cc2)c1,5.4,24.5*,-0.5,6.1,4.3,0.1,-4.6
CCOc1ccccc1NC(=O)C(NCCN(C)C)c1ccccc1 (configuration not stated),1.4,27.3*,-3.7,-5.3,5.5,11.4,12.7
O=C(O)CN1C(=O)CSC1=S,-2.3,26.9*,-3.1,-5.3,-2.6,-40.9,4.7
CCc1ccc2cc(F)cc(F)c2n1,-2.9,45.1*,.,-2.9,1.9,3.2,-8.8
Cc1cccc(NNC(=O)C(=O)NNc2cccc(C)c2)c1,5.3,-10.9,.,5.5,11.0,10.1,.
C=CCn1c(COc2ccc(C)cc2)nnc1SCC(=O)c1ccc(-c2ccccc2)cc1,4.0,-9.2,.,.,-2.3,-3.5,.
COc1ccc(OCCOc2ccc(S(=O)(=O)N3CCCC3)cc2C(N)=O)cc1,5.4,-1.0,0.3,6.4,-2.2,3.4,.
O=C(c1cccc(C(F)(F)F)c1)C1CCCN(C(=O)/C=C/c2cnc[nH]2)C1 (configuration not stated),1.0,-0.2,3.3,4.3,1.1,7.5,.
COC(=O)CCCC1=CC2=C(c3ccccc3)C(=O)C(C)(OC(=O)C3CCCC3)C(=O)C2=CN1CC(C)C (configuration not stated),6.6,24.9*,5.5,9.6,0.4,9.8,14.1
O=C1C(Cl)=C(NCc2ccco2)C(=O)c2ccccc21,10.1,34.6*,4.8,-2.7,-4.2,5.8,24.0
COc1cc(/C=C2\C(=O)N(c3ccccc3)N=C2C)ccc1Oc1ccc([N+](=O)[O-])cc1[N+](=O)[O-],5.7,64.7*,-1.7,1.0,7.2,-12.3,16.0
O=C(NCc1ccc(C(=O)NCC2CCCO2)cc1)c1cccc(Br)c1 (configuration not stated),-0.2,0.9,.,.,-0.8,-2.4,.
CN(C)Cc1cn(-c2cccc(-c3noc4c3C(=O)N(CC(=O)N3CCOCC3)CC4)c2)nn1,-3.0,7.1,.,.,-10.2,-0.6,.
CS(=O)c1ccccc1O (configuration not stated),2.9,-3.4,-0.7,0.7,1.9,2.5,.
COc1ccc2ccccc2c1/C=N\NC(=O)c1cccnc1,-0.9,5.0,.,1.2,-11.8,-5.2,.
CCn1c(/C=C/c2ccc(O)cc2)nc2ccccc2c1=O,-5.2,-0.6,-3.6,-6.4,-2.2,6.3,.
COC(=O)c1c(C)[nH]c(C)c1C(C)=O,5.6,3.1,5.8,6.1,2.5,-2.8,.
Nc1ncnc(N)c1N=Nc1ccccc1,2.4,-6.6,0.0,6.9,-0.3,0.2,.
Cc1ccc(C(=O)N/N=C/c2ccc(-c3ccc(Br)cc3[N+](=O)[O-])o2)o1,1.1,26.6*,10.4,9.0,10.1,15.4,12.8
COc1ccc2nc(SCC(=O)NCc3ccccc3)[nH]c2c1,0.4,59.6*,-5.3,-5.9,3.4,3.1,-2.0
CCCCn1c(N)c(N(CC(C)C)C(=O)c2cccc(OCc3ccccc3)c2)c(=O)[nH]c1=O,-0.7,25.2*,2.3,-2.0,2.6,2.8,-3.8
CC(C)(C)C(=O)Nc1sc(-c2ccccc2)cc1C(=O)O,-3.8,-3.7,-4.2,6.7,-1.4,6.0,.
Cc1nn(-c2ccccc2)c(N)c1C1(O)C(=O)Nc2ccc([N+](=O)[O-])cc21 (configuration not stated),-4.2,32.8*,-1.8,3.0,8.1,-0.5,-3.9
COc1ccc(Cc2nc3ccc(C(=O)N4CCCCC4CCO)cc3o2)cc1 (configuration not stated),-2.6,24.8*,-1.7,2.7,7.0,1.4,10.2
